Measurements from different studies.
Protocols differ between the studies behind these lines.
Organism: Candida albicans
Effect on: microbial growth

SMILES	assay	test system	setting	MIC
CC1=NN(CNC(=O)c2ccccc2)C(=O)C1=NNn1c(-c2ccccc2)nc2ccccc2c1=O	broth dilution			104 µM
N=C(N)N1CC=C(c2coc(C(=O)Nc3ccc(C4=CCN(C(=N)N)CC4)c(F)c3)c2)CC1	broth dilution		48 h, clinical isolate	0.78 µg/mL
O=C(CCCCCCCC[P+](c1ccccc1)(c1ccccc1)c1ccccc1)Nc1cc(O)c(O)c(O)c1.[Br-]	broth dilution	ATCC90028	24 h	> 32 µg/mL
CCOC(=O)c1nc2ccccc2c(=O)n1Cc1cn(-c2ccc(C)cc2)nn1	broth dilution	ATCC90028		250 µg/mL
CC1=NN(CNc2ccc(Cl)cc2)C(=O)C1=NNn1c(-c2ccccc2)nc2ccccc2c1=O	broth dilution			51.5 µM
O=C(CCc1ccc(O)c(O)c1)NCCCCCCCC[P+](c1ccccc1)(c1ccccc1)c1ccccc1.[Br-]	broth dilution	ATCC90028	24 h	> 32 µg/mL
CCc1nc(N)nc(N)c1C#CCc1cc(OC)ccc1OC	resazurin			250 µM
CC1=NN(CNc2c(O)c(S(=O)(=O)O)cc3ccccc23)C(=O)C1=NNn1c(-c2ccccc2)nc2ccccc2c1=O	broth dilution			41.8 µM
O=C(CCCCCCCC[P+](c1ccccc1)(c1ccccc1)c1ccccc1)Nc1ccc(O)c(O)c1.[Br-]	broth dilution	ATCC90028	24 h	> 32 µg/mL
CC(=O)NCN1N=C(C)C(=NNn2c(-c3ccccc3)nc3ccccc3c2=O)C1=O	broth dilution			120 µM
O=C(CCCCCC[P+](c1ccccc1)(c1ccccc1)c1ccccc1)Nc1ccc(O)c(O)c1.[Br-]	broth dilution	ATCC90028	24 h	32 µg/mL
OC(Cn1cncn1)(Cn1cncn1)c1ccc(F)cc1F		SC5314		2 µg/mL
C[C@@H]1[C@H](O)[C@@H](C)/C=C/C=C/C=C/C=C/C=C/C=C/C=C/[C@H](O[C@@H]2O[C@H](C)[C@@H](O)[C@H](N)[C@@H]2O)C[C@@H]2O[C@](O)(C[C@@H](O)C[C@@H](O)[C@H](O)CC[C@@H](O)C[C@@H](O)CC(=O)O[C@H]1C)C[C@H](O)[C@H]2C(=O)O		ATCC90028		0.63 µg/mL
CCOC(=O)CON		SC5314		32 µg/mL
OC(Cn1cncn1)(Cn1cncn1)c1ccc(F)cc1F	broth dilution	ATCC90028	24 h	0.125 µg/mL
O=C1NN=C(N=Cc2ccc(O)cc2O)C1=NNn1c(-c2ccccc2)nc2ccccc2c1=O	broth dilution			53.5 µM
